Consider 24 molecules from ChEMBL document CHEMBL1123812, “Pyrroloisoquinoline antidepressants. 2. In-depth exploration of structure-activity relationships” (J Med Chem, 1987).

Each structure is given as a SMILES string. Calls of active or inactive are those of the source.

The species entered for assay [1] is Mus musculus. As to the kind of experiment: Antagonism of tetrabenazine (TBZ)-induced depression measured in mice by motor activity. It counts as functional. Conditions: Mus musculus; read-out: ED50. Summed up:
(§1)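 Nonfasted male Swiss Webster mice, 18–24 g, ten per dose level and in saline controls. Test compound given ip 30 min before tetrabenazine 32 mg/kg ip; dose expressed as free base. Motor activity and ptosis scored. Control response ≤90% corrected by Abbott's formula.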

For assay [2], the species on record is Mus musculus. As to the kind of experiment: Antagonism of tetrabenazine (TBZ)-induced depression in mice measured for ptosis. The class given is functional. The following applies: Mus musculus; read-out: ED50. An outline of the steps: as §1
For assay [3], the target named is Sodium-dependent dopamine transporter (Rattus norvegicus, UniProt P23977). Nature of the assay: Inhibition of the uptake of tritiated dopamine (DA) in rat synaptosomes. The class given is subcellular, Brain.
The species named for assay [4] is Mus musculus. As to the kind of experiment: Gross behavioral effects ascertained in mice; S indicates significant stimulant properties. It counts as functional, organism-based. An outline of the steps: (§2)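 Male Swiss Webster mice, 18–24 g, three per dose, given ip doses of 1, 3, 10, 30, 100 and 300 mg/kg. Observed for gross behavior and held for 4 days. Scored as weak (W), stimulant (S), depressant (D) or convulsant (C).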

Assay [5] has as its target Serotonin 2 (5-HT2) receptor (Rattus norvegicus, UniProt P30994+P08909+P14842). Nature of the assay: Binding affinity towards 5-hydroxytryptamine 2 receptor. The class given is protein assay.
The target in assay [6] is Norepinephrine transporter (Rattus norvegicus, UniProt Q9WTR4). As to the kind of experiment: Inhibition of uptake of tritiated norepinephrine (NE) in rat synaptosomes. It counts as subcellular, Brain.
Assay [7] concerns the target Norepinephrine transporter (Rattus norvegicus) (UniProt Q9WTR4). As to the kind of experiment: Ability to inhibit the uptake of [3H]norepinephrine (NE) 0.1 uM concentration at rat brain synaptosomes. It counts as functional, subcellular. Summed up: (§3)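 Male Wistar rat brain synaptosomes (P2 fraction): hypothalamus for NE, striatum for DA, cerebral cortex for 5-HT. Buffer is Tris- or HEPES-buffered salt medium with glucose, ascorbate and nialamide, pH 7.4 at 37 °C. Preincubated 10 min at 37 °C with compound. Uptake started with [3H]NE 100–300 nM, [3H]DA 50–300 nM or [3H]5-HT 100–200 nM, incubated 3 min (DA) or 6–10 min (NE, 5-HT). Blanks held on ice. Filtered, counted by scintillation.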

For assay [8], the species on record is Mus musculus. Nature of the assay: Gross behavioral effects ascertained in mice; W indicates weak stimulant or depressant activity of little significance. The class given is functional, organism-based. An outline of the steps:
as §2

Assay [9] relates to Mus musculus. Nature of the assay: Ability to antagonise intraperitoneal dose; inactive (<10% antagonism) at 30 mgjkg is represented as I-30. The class given is functional, organism-based. Summed up: as §1
In assay [10] the target is Sodium-dependent dopamine transporter (Rattus norvegicus) (UniProt P23977). Nature of the assay: Ability to inhibit the uptake of [3H]dopamine (DA) 0.1 uM concentration at rat brain synaptosomes. It counts as functional, subcellular. An outline of the steps:
as §3

Assay [11] addresses Sodium-dependent serotonin transporter (Rattus norvegicus) (UniProt P31652). Nature of the assay: Ability to inhibit the uptake of [3H]- serotonin(5-HT) 0.1 uM concentration at rat brain synaptosomes. It counts as functional, subcellular. Summed up: as §3
For assay [12], the system named is Mus musculus. As to the kind of experiment: Ability to antagonise intraperitoneal dose; inactive (<10% antagonism) at 30 mg/kg is represented as I-30. It counts as functional, organism-based. The arrangement: dose 30 mg/kg. An outline of the steps: as §1
Assay [13] addresses Adrenergic receptor alpha-2 (Rattus norvegicus) (UniProt P22086+P19328+P22909). Nature of the assay: Binding affinity towards alpha-2 adrenergic receptor at 1.0 uM concentration. The class given is protein assay.
The target of assay [14] is D(2) dopamine receptor (Rattus norvegicus) (UniProt P61169). As to the kind of experiment: Binding affinity towards dopamine receptor D2 at 1.0 uM concentration. An outline of the steps: (§4)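 Rat brain crude synaptic membranes in 20 mM NaHEPES pH 7.5. Ligands: α1 cortex […] 0.4 nM, nonspecific with (-)-NE 100 μM, 30 min at 25 °C. […] D2 striatum [3H]spiperone 0.05 nM with (+)-butaclamol 1 μM, 45 min at 37 °C. S1 cortex [3H]5-HT 1 nM plus glutathione and MgCl2, with 5-HT 10 μM, 20 min at 37 °C. […] Samples filtered on GF/B and counted.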

Assay [15] addresses Sodium-dependent dopamine transporter (Rattus norvegicus) (UniProt P23977). Nature of the assay: Inhibition of tritiated dopamine (DA) uptake at 0.1 uM concentration. It counts as functional. Summed up:
as §3

In assay [16] the target is Sodium-dependent serotonin transporter (Rattus norvegicus) (UniProt P31652). As to the kind of experiment: Inhibition of tritiated serotonin(5-HT) uptake at 0.1 uM concentration. The class given is functional. An outline of the steps:
as §3

Assay [17] is filed under the species Rattus norvegicus. As to the kind of experiment: Ability to inhibit the uptake of tritiated norepinephrine (NE) at 0.1 uM concentration. It counts as functional. An outline of the steps:
as §3

Assay [18] has as its target Serotonin 1 (5-HT1) receptor (Rattus norvegicus) (UniProt P28564+P30940+P19327+P28565). As to the kind of experiment: Binding affinity towards serotonin S1 receptor at 1.0 uM. It counts as protein assay. An outline of the steps: as §4
The target of assay [19] is Muscarinic acetylcholine receptor (Rattus norvegicus) (UniProt P08482+P08483+P08485+P08911+P10980). Nature of the assay: Binding affinity towards Muscarinic acetylcholine receptor at 1.0 uM concentration. The class given is protein assay.
Assay [20] deals with Adrenergic receptor alpha-1 (Rattus norvegicus) (UniProt P15823+P23944+P43140). As to the kind of experiment: Binding affinity towards alpha-1 adrenergic receptor at 1.0 uM concentration. It counts as protein assay. Summed up: as §4

As usually defined, the ED50 is the dose that gives a 50% effect, or the effect in half of the subjects. By Ki is commonly meant a measure of affinity in units of concentration, obtained from inhibition or displacement. Read a low Ki as tighter binding. Usually inhibition stands for the drop in the measured response relative to a control, in per cent. What is called Inhibition is the change of the read-out against control, counted positive when it falls. Low values mean little suppression, high ones strong suppression.

D(2) dopamine receptor (Rattus norvegicus), sequence (P61169 whole entry): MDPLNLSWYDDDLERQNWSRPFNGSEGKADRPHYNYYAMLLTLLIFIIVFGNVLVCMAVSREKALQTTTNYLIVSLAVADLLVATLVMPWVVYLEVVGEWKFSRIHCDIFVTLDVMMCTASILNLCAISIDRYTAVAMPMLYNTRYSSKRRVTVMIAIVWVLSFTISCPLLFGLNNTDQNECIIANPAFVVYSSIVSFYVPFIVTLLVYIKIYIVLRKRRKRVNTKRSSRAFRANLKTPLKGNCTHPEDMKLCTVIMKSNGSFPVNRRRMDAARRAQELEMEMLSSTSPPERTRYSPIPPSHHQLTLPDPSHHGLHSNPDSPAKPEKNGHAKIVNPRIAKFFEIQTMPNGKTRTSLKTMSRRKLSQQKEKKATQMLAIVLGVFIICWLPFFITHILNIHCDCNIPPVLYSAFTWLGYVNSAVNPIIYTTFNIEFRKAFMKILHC
Norepinephrine transporter, sequence (Q9WTR4 whole entry): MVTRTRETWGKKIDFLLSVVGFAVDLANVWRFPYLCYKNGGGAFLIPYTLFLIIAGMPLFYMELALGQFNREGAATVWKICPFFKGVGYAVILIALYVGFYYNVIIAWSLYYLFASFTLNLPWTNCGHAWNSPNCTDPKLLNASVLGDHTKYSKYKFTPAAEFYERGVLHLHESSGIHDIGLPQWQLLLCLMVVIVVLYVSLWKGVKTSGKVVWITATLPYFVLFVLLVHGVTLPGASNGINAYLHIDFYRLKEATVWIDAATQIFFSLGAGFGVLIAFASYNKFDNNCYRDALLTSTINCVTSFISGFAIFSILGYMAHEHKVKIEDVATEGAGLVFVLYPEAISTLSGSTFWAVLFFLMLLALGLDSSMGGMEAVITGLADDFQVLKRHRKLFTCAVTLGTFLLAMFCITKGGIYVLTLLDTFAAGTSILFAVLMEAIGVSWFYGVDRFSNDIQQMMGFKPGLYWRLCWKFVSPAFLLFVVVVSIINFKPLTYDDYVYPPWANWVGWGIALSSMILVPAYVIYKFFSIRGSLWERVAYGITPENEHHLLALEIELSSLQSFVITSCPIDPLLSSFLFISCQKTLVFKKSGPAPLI
Norepinephrine transporter (Rattus norvegicus), sequence (Q9WTR4 as listed by the source): as the sequence (Q9WTR4 whole entry) above
Sodium-dependent dopamine transporter, sequence (P23977 whole entry): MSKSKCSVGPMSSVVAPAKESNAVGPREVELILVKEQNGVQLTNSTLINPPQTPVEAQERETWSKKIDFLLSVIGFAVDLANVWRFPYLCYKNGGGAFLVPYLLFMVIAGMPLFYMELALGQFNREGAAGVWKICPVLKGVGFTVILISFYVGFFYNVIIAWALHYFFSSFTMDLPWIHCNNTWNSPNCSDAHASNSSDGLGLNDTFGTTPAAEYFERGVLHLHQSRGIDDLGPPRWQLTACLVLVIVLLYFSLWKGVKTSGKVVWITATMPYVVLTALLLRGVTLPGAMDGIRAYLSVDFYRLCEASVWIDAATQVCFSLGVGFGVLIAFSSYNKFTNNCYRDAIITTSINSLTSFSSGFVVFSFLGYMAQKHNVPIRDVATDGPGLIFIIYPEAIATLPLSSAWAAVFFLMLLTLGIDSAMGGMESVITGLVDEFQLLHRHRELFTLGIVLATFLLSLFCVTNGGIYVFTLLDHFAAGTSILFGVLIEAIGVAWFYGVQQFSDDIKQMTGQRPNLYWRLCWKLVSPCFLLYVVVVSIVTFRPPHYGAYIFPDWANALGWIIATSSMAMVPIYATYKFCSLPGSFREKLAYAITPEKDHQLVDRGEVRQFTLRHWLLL
Sodium-dependent dopamine transporter (Rattus norvegicus), sequence (P23977 whole entry): as above
Sodium-dependent serotonin transporter (Rattus norvegicus), sequence (P31652 whole entry): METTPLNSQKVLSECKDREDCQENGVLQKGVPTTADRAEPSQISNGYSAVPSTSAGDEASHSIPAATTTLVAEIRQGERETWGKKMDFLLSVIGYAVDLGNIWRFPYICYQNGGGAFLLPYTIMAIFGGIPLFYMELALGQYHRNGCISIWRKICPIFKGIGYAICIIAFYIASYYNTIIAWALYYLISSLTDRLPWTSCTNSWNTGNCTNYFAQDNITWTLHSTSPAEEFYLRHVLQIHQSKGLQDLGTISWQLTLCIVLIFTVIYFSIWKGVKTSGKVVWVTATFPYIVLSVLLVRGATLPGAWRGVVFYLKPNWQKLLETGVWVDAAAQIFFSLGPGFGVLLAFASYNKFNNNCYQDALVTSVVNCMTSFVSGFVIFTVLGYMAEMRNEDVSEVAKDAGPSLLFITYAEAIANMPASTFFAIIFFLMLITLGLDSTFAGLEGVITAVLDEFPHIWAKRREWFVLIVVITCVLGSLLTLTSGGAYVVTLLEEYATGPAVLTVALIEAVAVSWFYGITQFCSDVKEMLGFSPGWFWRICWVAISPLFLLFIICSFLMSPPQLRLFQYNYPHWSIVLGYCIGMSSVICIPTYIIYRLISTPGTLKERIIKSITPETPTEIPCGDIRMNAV

With `Br.Clc1cccc([C@@H]2CN3CCC[C@@H]3c3ccccc32)c1`, the 50% effective dose (ED50) in assay [1] was around 0.1 mg/kg; in assay [2], below 1 mg/kg. For the same molecule, the inhibition constant (Ki) stood at 2.5 nM in [3], 49 nM in assay [5] and 0.45 nM in assay [6]. Also, the behavior entry in assay [4] was “Stimulant”.
Consider `C[C@@H]1[C@@H](c2ccccc2)c2ccccc2[C@@H]2CCCN12`, for which the inhibition in assay [7] was determined as 4%; in assay [10], 0%; in [11] it was 12%. The behavior result in assay [8] is “Weak”. Moreover, the ED50 result in assay [9] and in assay [12] was “inactive” in each case.
For `c1ccc([C@@H]2CN3CCC[C@@H]3c3ccccc32)cc1` (stereo in doubt; (+)-7b), the figures for the inhibition in assay [13] and in assay [14] were 64% and 40%, respectively. Further, the behavior result in [4] is “Stimulant”.
In the case of `COc1cccc2c1[C@H](c1ccccc1)CN1CCC[C@@H]21`, the ED50 in assay [1] was determined as 20.7 mg/kg; in assay [2], 13.9 mg/kg. Moreover, in assay [8], the behavior result was “Weak”. Besides, the inhibition in assay [15] amounted to 0%; in assay [16], 31%. The same molecule showed an Inhibition in assay [17] of 5%.
Take `Br.Fc1c(F)c(F)c([C@@H]2CN3CCC[C@H]3c3ccccc32)c(F)c1F`: the inhibition came out at 0% in assay [15] and 4% in [16]. The molecule also registered an Inhibition in [17] of 12%.
Take `O=C(CCCN1CCC(O)(c2ccc(Cl)cc2)CC1)c1ccc(F)cc1`: the inhibition in assay [18] is 58%.
On to `COc1ccccc1[C@@H]1CN2CCC[C@H]2c2ccccc21`, for which the inhibition in assay [15] is -3%; in assay [16] it was -2%. The molecule further registered an Inhibition in assay [17] of 65%.
Turning to `COc1cc2c(cc1OC)[C@H]1CCCN1C[C@H]2c1ccccc1`, the ED50 turned out to be 15.1 mg/kg in [1] and 3.8 mg/kg in [2]. Moreover, the Ki in [3] amounted to 15 nM; in assay [6] it was 53.7 nM. Besides, the behavior result in assay [4] is “Stimulant”. For the same molecule, the inhibition in assay [14] came out at 6%.
With `Br.CSc1ccc([C@@H]2CN3CCC[C@H]3c3ccccc32)cc1`, the ED50 was above 75 mg/kg in assay [1] and 10.9 mg/kg in [2]. Further, the inhibition stood at 0% in [19], 28% in [14] and 43% in assay [20].
`Br.Clc1cccc2c1[C@H](c1ccccc1)CN1CCC[C@@H]21`: the ED50 in [1] and in assay [2] was above 3 mg/kg in each case. In addition, the inhibition in assay [15] turned out to be 6%; in assay [16] it was 0%. The Inhibition in [17] stood at 3%.
In the case of `Br.Fc1c(F)c(F)c([C@@H]2CN3CCC[C@@H]3c3ccccc32)c(F)c1F`, the inhibition was 14% in assay [15] and 2% in [16]. Further, the Inhibition in assay [17] worked out at 42%.
As to `Clc1cccc2c1[C@H]1CCCN1C[C@H]2c1ccccc1`, the figures for the inhibition in assay [15] and in [16] were 45% and 22%, respectively. In [17], the Inhibition was 4%.
As for `CSc1ccc([C@@H]2CN3CCC[C@@H]3c3ccccc32)cc1` (stereo in doubt; (+)-48b), in assay [18], the inhibition worked out at 31%.
As to `Br.Oc1ccc([C@@H]2CN3CCC[C@H]3c3ccccc32)cc1`, in [8], the behavior result is listed as “Partial stimulant”. The inhibition in [15] came to 26%; in assay [14] it was 59%. The 50% effective dose (ED50) in assay [2] was determined as 2 mg/kg. Besides, in [17], the Inhibition was 78%. Moreover, the ED50 result in assay [12] is “inactive”.
Turning to `Clc1cccc([C@@H]2CN3CCC[C@H]3c3ccccc32)c1`, the inhibition is 67% in assay [15] and 11% in assay [16]. The same molecule yielded a Ki in assay [6] of 100 nM.
`c1ccc([C@@H]2CN3CCC[C@@H]3c3ccccc32)cc1`: the results for the inhibition in assay [7], in assay [10] and in assay [11] were 4%, 6% and 16%, respectively. In addition, the behavior result in assay [8] is on record as “Partial stimulant”. Also, the ED50 result in assay [9] and in assay [12] was “inactive” each time.
Regarding `Fc1ccc([C@@H]2CN3CCC[C@H]3c3ccccc32)cc1`, the ED50 in [1] is above 60 mg/kg; in assay [2], above 10 mg/kg. For the same molecule, the behavior entry in assay [8] is “Weak”. In addition, the results for the inhibition in [15] and in assay [16] were 43% and 3%, respectively. The same molecule registered an Inhibition in [17] of 61%.
For `Br.COc1ccc([C@@H]2CN3CCC[C@@H]3c3ccccc32)cc1OC`, the 50% effective dose (ED50) in assay [1] was 2 mg/kg; in [2], 0.13 mg/kg. In addition, the behavior entry in assay [8] was “Partial stimulant”. The inhibition is -1% in assay [19], 15% in assay [13], -1% in assay [14] and 58% in assay [20]. Further, the Ki amounted to 71.9 nM in assay [3] and 3.4 nM in [6].
`CNCCC(Oc1ccc(C(F)(F)F)cc1)c1ccccc1` (stereo not drawn): the inhibition in assay [18] was determined as 13%; in assay [14], 12%.
With `Br.Oc1cccc([C@@H]2CN3CCC[C@H]3c3ccccc32)c1`, the ED50 in assay [1] was above 30 mg/kg; in assay [2], 3.1 mg/kg. Besides, the inhibitory constant (Ki) in assay [3] turned out to be 44.8 nM; in assay [6], 15.1 nM. Moreover, in [4], the behavior result was “Stimulant”.
Turning to `Br.c1ccc([C@H]2CN3CCC[C@H]3c3[nH]c4ccccc4c32)cc1`, the figures for the median effective dose (ED50) in assay [1] and in assay [2] were 1.07 mg/kg and 0.3 mg/kg, respectively. In addition, the inhibition constant (Ki) in assay [3] came out at 2.9 nM; in assay [6] it was 2.3 nM. Also, in [4], the behavior entry is “Significant stimulant”.
In the case of `COc1ccc([C@@H]2CN3CCC[C@H]3c3ccccc32)cc1OC`, the behavior result in assay [8] is “Weak”. Further, the inhibition was determined as 11% in [15] and 27% in assay [16]. In assay [2], the ED50 came to 29.4 mg/kg. The Inhibition in assay [17] is recorded as 9%. Also, the ED50 result in assay [12] was “inactive”.
For the molecule `Clc1ccc([C@@H]2CN3CCC[C@@H]3c3cc(Cl)ccc32)cc1`, the values for the 50% effective dose (ED50) in assay [1] and in assay [2] were 37.4 mg/kg and around 4 mg/kg, respectively. Also, the behavior entry in assay [8] is reported as “Partial stimulant”. In addition, the inhibition is 11% in assay [18], 10% in assay [13], 55% in assay [14] and 20% in assay [20]. Also, the inhibitory constant (Ki) in [3] and in [6] was 3.2 nM each time.
With `c1ccc(C[C@H]2CN3CCC[C@H]3c3ccccc32)cc1`, the inhibition in [7] amounted to 69%; in assay [10], 19%; in assay [11], 32%. Moreover, the ED50 result in assay [9] and in assay [12] was “inactive” throughout.
